The source of these data is ChEMBL document CHEMBL1134856, “SAR of 2,6-diamino-3,5-difluoropyridinyl substituted heterocycles as novel p38MAP kinase inhibitors” (Bioorg Med Chem Lett, 2002).

One data set has as its system Mus musculus. Nature of the data set: Inhibition of LPS induced TNF-alpha release in mice at 10 mg/kg peroral dose. The class given is functional. The following applies: route oral. A digest of the protocol: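 Female OF1 mice, 8 weeks old, received compound by oral gavage in DMSO/corn oil. One hour after dosing, LPS (20 mg/kg) was given iv. Blood was collected 1 h later, and plasma TNF-α was measured by mouse-specific ELISA.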

Data set [1] addresses Mitogen-activated protein kinase 14 (Mus musculus, UniProt P47811). Nature of the data set: […] inhibition of murine Mitogen-activated protein kinase p38 alpha activity, GST-ATF-2 as substrate in the presence of 120 uM ATP. A digest of the protocol:
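Phosphorylated His-tagged p38α MAP kinase of murine origin was used at 10 ng/well. Immobilised GST-ATF-2 served as substrate, with 120 μM cold ATP.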

Data set [2] concerns Rattus norvegicus. Nature of the data set: Tested for inhibition of swelling in adjuvant induced arthritis rat at 25 mg/kg per orally. The class given is functional. The following applies: route oral. The method in brief: (§1)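 Adjuvant-induced arthritis: female Wistar rats were immunised with Mycobacterium tuberculosis on day 0. They were dosed orally at 2 × 25 mg/kg per day from day 14 to day 20. Joint swelling was measured on day 20.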

For another data set, the system named is PBMC. Nature of the data set: Inhibition of LPS-stimulated TNF-alpha release from human peripheral blood mononuclear cells. The class given is functional, cell-based. A digest of the protocol:
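Human peripheral blood mononuclear cells from healthy volunteers were incubated with inhibitor and stimulated with LPS/IFN-γ for 3 h. TNF-α in the supernatants was determined by ELISA.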

Data set [3] concerns the target T1, Prostaglandin G/H synthase 1 (Ovis aries, UniProt P05979).
T1 sequence (P05979 whole entry): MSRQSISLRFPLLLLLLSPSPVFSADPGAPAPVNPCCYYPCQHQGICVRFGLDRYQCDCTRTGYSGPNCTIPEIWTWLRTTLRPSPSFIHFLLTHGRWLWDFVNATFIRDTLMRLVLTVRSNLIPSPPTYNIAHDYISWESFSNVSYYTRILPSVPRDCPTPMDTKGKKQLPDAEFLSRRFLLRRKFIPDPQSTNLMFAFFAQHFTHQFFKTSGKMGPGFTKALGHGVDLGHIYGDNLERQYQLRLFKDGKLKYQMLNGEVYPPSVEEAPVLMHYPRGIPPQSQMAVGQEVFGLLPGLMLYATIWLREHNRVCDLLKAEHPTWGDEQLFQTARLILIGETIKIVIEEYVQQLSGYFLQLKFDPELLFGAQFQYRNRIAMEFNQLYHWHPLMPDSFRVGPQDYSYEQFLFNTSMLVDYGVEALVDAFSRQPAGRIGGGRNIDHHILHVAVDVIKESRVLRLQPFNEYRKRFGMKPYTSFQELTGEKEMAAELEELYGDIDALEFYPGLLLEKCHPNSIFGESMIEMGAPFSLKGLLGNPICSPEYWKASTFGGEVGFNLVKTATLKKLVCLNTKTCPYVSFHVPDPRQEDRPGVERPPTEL
Nature of the data set: […] inhibition of ram seminal vesicle Prostaglandin G/H synthase 1 activity by determining PGE-2 by RIA.

The subject of data set [4] is Rattus norvegicus. Nature of the data set: Tested for inhibition of swelling in adjuvant induced arthritis rat at 25 mg/kg per orally; Toxic. The class given is functional. The following applies: po. A digest of the protocol:
as §1

Data set [5] relates to Rattus norvegicus. Nature of the data set: Dose-dependent protective activity at 3 mg/kg (po, b.i.d.) in loss of proteoglycans in hind paws of CIA-rats. The class given is functional.
Data set [6] has as its system Rattus norvegicus. Nature of the data set: Tested for inhibition of swelling in adjuvant induced arthritis rat at 25 mg/kg perorally b.i.d. The class given is functional. The following applies: route oral. A digest of the protocol:
as §1

The subject of data set [7] is Rattus norvegicus. Nature of the data set: Dose-dependent protective activity at 30 mg/kg (po, b.i.d.) on cartilage damage in hind paws of CIA-rats. The class given is functional.
Data set [8] deals with Rattus norvegicus. Nature of the data set: Dose-dependent protective activity at 10 mg/kg (po, b.i.d.) in loss of proteoglycans in hind paws of CIA-rats. The class given is functional.
The subject of data set [9] is Rattus norvegicus. Nature of the data set: Dose-dependent protective activity at 10 mg/kg (po, b.i.d.) on bone apposition in hind paws of CIA-rats. The class given is functional.
The nature of data set [10]: Tested for the half life in rat. The class given is ADME, organism-based. The following applies: in vivo.
Data set [11] relates to Rattus norvegicus. Nature of the data set: Dose-dependent protective activity at 10 mg/kg (po, b.i.d.) on cartilage damage in hind paws of CIA-rats. The class given is functional.
Data set [12] has as its system Rattus norvegicus. Nature of the data set: Dose-dependent protective activity at 3 mg/kg (po, b.i.d.) on bone apposition in hind paws of CIA-rats. The class given is functional.
The species entered for a further data set is Homo sapiens. Nature of the data set: Inhibition of LPS-stimulated TNF-alpha release from human whole blood. The class given is functional.
In data set [13] the test system is Rattus norvegicus. Nature of the data set: Dose-dependent protective activity at 3 mg/kg (po, b.i.d.) on cartilage damage in hind paws of CIA-rats. The class given is functional.
In data set [14] the test system is Rattus norvegicus. Nature of the data set: Dose-dependent protective activity at 10 mg/kg (po, b.i.d.) on infiltration of cells in hind paws of CIA-rats. The class given is functional.
The subject of data set [15] is Rattus norvegicus. Nature of the data set: Dose-dependent protective activity at 30 mg/kg (po, b.i.d.) on infiltration of cells in hind paws of CIA-rats. The class given is functional.
Data set [16] is filed under the species Rattus norvegicus. Nature of the data set: Tested for inhibition of paw swelling in collagen induced arthritis in rat, perorally q.d. The class given is functional. The following applies: po. The method in brief: (§2)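 Female WAGxBUF/F1 rats were immunised intradermally with bovine nasal septum type II collagen in Freund's incomplete adjuvant; swelling began about 10 days later. Oral dosing, once or twice daily, started on day 13 and continued for 10 days. Read-out was paw swelling, with ED50 values reported.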

The species named for data set [17] is Rattus norvegicus. Nature of the data set: Inhibition of LPS induced TNF-alpha release in rats. The class given is functional.
The nature of data set [18]: Tested for the bioavailability in rat. The class given is ADME, organism-based. The following applies: in vivo.
The subject of data set [19] is Rattus norvegicus. Nature of the data set: Dose-dependent protective activity at 3 mg/kg (po, b.i.d.) on infiltration of cells in hind paws of CIA-rats. The class given is functional.
For data set [20], the system named is Rattus norvegicus. Nature of the data set: Dose-dependent protective activity at 30 mg/kg (po, b.i.d.) in loss of proteoglycans in hind paws of CIA-rats. The class given is functional.
The species entered for data set [21] is Rattus norvegicus. Nature of the data set: Tested for inhibition of paw swelling in collagen induced arthritis in rat, perorally b.i.d. The following applies: oral. The class given is functional. The method in brief: as §2
Data set [22] has as its system Rattus norvegicus. Nature of the data set: Dose-dependent protective activity at 30 mg/kg (po, b.i.d.) on bone apposition in hind paws of CIA-rats. The class given is functional.
Data set [23] can be described thus: Tested for the Cmax in rat at 10 mg/kg per orally. The following applies: in vivo, po. The class given is ADME, organism-based. Details: dose 10 mg/kg, route oral.

Mitogen-activated protein kinase 14, sequence (P47811 whole entry): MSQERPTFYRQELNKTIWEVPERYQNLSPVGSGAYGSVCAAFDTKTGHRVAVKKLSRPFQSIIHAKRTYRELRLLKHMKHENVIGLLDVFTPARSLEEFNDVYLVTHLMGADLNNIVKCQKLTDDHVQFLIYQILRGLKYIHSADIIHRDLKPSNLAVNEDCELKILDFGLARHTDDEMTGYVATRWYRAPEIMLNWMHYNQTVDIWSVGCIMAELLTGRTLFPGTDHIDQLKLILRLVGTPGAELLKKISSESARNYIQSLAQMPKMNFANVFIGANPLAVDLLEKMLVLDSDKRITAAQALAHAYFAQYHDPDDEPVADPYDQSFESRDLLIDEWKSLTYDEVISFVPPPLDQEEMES

As a reminder, the inhibition in vivo is the relative decrease from the control value, in per cent. One may read the IC50 as the concentration at which inhibition is half-maximal. Take `Nc1nc(N)c(F)c(-c2nc(-c3ccc(F)cc3)c(-c3ccncc3)o2)c1F`: testing at 10 mg/kg in the data set with Mus musculus gave an inhibition in vivo of 81%. Further, the IC50 turned out to be 400 nM in data set [1], 373 nM with PBMC and 100000 nM in data set [3]. Further, in the data set on Rattus norvegicus [2], the inhibition in vivo at 25 mg/kg is 19%.

Take `Fc1ccc(-c2nn(-c3c(F)c(F)nc(F)c3F)nc2-c2ccncc2)cc1`: the concentration for half-maximal inhibition (IC50) in data set [1] and in data set [3] was 10000 nM each time.

On to `Fc1ccc(-c2nc[nH]c2-c2ccncc2)cc1`, for which the IC50 in data set [1] stood at 1000 nM.

In turn, `Nc1nc(F)c(F)c(-c2nc(-c3ccncc3)c(-c3ccc(F)cc3)[nH]2)c1F` had an inhibition in vivo at 10 mg/kg in the data set on Mus musculus of 64%. The figures for the IC50 (in data set [1]; in the data set on PBMC; in data set [3]) were 4 nM, 44 nM and 100000 nM, respectively. For the same compound, the inhibition in vivo at 25 mg/kg in the data set with Rattus norvegicus [4] amounted to 71%.

As to `Nc1nc(N)c(F)c(-c2cc(-c3ccncc3)c(-c3ccc(F)cc3)[nH]2)c1F`, the IC50 in [1] came to 4 nM; in the data set with PBMC, 18 nM; in [3], 6300 nM.

In turn, `Fc1ccc(-c2[nH]c(-c3c(F)c(F)nc(F)c3F)nc2-c2ccncc2)cc1` came in with an inhibition in vivo at 10 mg/kg with Mus musculus of 3%. Further, the IC50 was 90 nM in data set [1], 74 nM in the data set on PBMC and > 100000 nM in [3].

Take `Fc1ccc(-c2ncsc2-c2ccncc2)cc1`: the IC50 in [1] is 800 nM.

Turning to `Nc1nc(N)c(F)c(-c2nc(-c3cccc(C(F)(F)F)c3)c(-c3ccncc3)[nH]2)c1F`, testing at 10 mg/kg in the data set on Mus musculus gave an inhibition in vivo of 21%. In addition, the concentration for half-maximal inhibition (IC50) in data set [1] came out at 470 nM; in the data set with PBMC, 54 nM; in [3], 100000 nM.

`Nc1nc(N)c(F)c(-c2nc(-c3ccncc3)c(-c3cc4ccccc4o3)[nH]2)c1F` returned an inhibition in vivo at 10 mg/kg in the data set with Mus musculus of 1.8%. Further, the IC50 amounted to 5 nM in data set [1], 27 nM in the data set on PBMC and 100000 nM in [3].

As to `Fc1ccc(-c2[nH]nnc2-c2ccncc2)cc1`, the half-maximal inhibitory concentration (IC50) in [1] was determined as 1300 nM.

`Nc1nc(N)c(F)c(-n2nc(-c3ccncc3)c(-c3ccc(F)cc3)n2)c1F`: the half-inhibitory concentration (IC50) in [1] stood at 210 nM; in data set [3], 45000 nM.

On to `Nc1nc(N)c(F)c(-c2nc(-c3ccc(F)cc3)c(-c3ccncc3)s2)c1F`, for which the IC50 in data set [1] was 140 nM; with PBMC it was 31 nM; in data set [3] it was 100000 nM.

Regarding `Fc1ccc(-c2nc(-c3c(F)c(F)nc(F)c3F)oc2-c2ccncc2)cc1`, the IC50 in data set [1] was 100000 nM.

For the compound `Nc1nc(F)c(F)c(-c2nc(-c3ccc(F)cc3)c(-c3ccncc3)o2)c1F`, the figures for the IC50 (in [1]; in the data set with PBMC; in data set [3]) were 2100 nM, 1930 nM and 100000 nM, respectively.

As for `Fc1ccc(-c2[nH]ccc2-c2ccncc2)cc1`, the half-maximal inhibitory concentration (IC50) in data set [1] is 800 nM.

One may read the ED50 as the dose that gives a 50% effect, or the effect in half of the subjects. What is called half-life is the time needed for the level to fall by half in the phase considered. Broadly, the bioavailability is dose-corrected exposure relative to a reference, in per cent. Usually Cmax stands for the maximum level reached in the sampled fluid or tissue. For `Nc1nc(N)c(F)c(-c2nc(-c3ccc(F)cc3)c(-c3ccncc3)[nH]2)c1F`, the Protective activity in the data set on Rattus norvegicus [5] was -17%; in the data set on Rattus norvegicus [7], -58%; in the data set with Rattus norvegicus [8] it was -38%; in the data set on Rattus norvegicus [9] it was -44%; with Rattus norvegicus [11] it was -44%; in the data set with Rattus norvegicus [12], -4%. For the same compound, the Protective activity is given as -15% in the data set with Rattus norvegicus [13]; -37% with Rattus norvegicus [14]; -45% in the data set on Rattus norvegicus [15]; -11% in the data set on Rattus norvegicus [19]; -42% in the data set on Rattus norvegicus [20]; -64% with Rattus norvegicus [22]. For the same compound, the ED50 in the data set on Rattus norvegicus [6] stood at 10 mg/kg; in the data set listed under Rattus norvegicus [16] it was 43 mg/kg; in the data set listed under Rattus norvegicus [17], 4 mg/kg; in the data set filed under Rattus norvegicus [21] it was 5 mg/kg. In data set [10], the half-life was 1 h. This compound also gave an inhibition in vivo at 10 mg/kg with Mus musculus of 83%. For the same compound, the half-maximal inhibitory concentration (IC50) in [1] is 16 nM; in the data set listed under Homo sapiens it was 250 nM; in the data set on PBMC it was 44 nM; in data set [3], > 100000 nM. In addition, the bioavailability in [18] came out at 49%. In [23], this compound returned a peak concentration (Cmax) of 3.12 µM.

In the data set with Mus musculus, `Nc1nc(N)c(F)c(-c2nc(-c3ccncc3)c(-c3ccco3)[nH]2)c1F` had an inhibition in vivo at 10 mg/kg of 28%. Besides, the IC50 came to 670 nM in data set [1], 294 nM in the data set with PBMC and 100000 nM in [3].
